Assay outcomes as filed in PubChem.
Sampled rows, rich in hits. Any-hit rate of the full collection: about 4%.
KCNQ1 block: inhibitors of human KCNQ1 potassium channel; CHO-K1 KCNQ1, FluxOR thallium flux fluorescence; active compounds read high; B-score at 10 µM; 310,000 compounds, 1.3% hits; AID 2642;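 active means compounds whose thallium flux B-score, printed positive for inhibition, exceeds three library SD while starting fluorescence stays within three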;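 further: channel opened by potassium depolarization with thallium stimulus after 20 min compound exposure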
KCNK9 inh: inhibitors of human KCNK9 two-pore domain potassium channel; Q9NPC2; HEK293 KCNK9, FluxOR thallium flux fluorescence; active compounds read low; B-score at 10 µM; 310,000 compounds, 1.2% hits; AID 488922;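 active means ratio B-score over 3 SD below the library mean, with starting fluorescence within 5 SD of its mean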;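 further: negative B-score means less thallium flux so channel inhibition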
KCNQ1 pot: human KCNQ1 channel potentiation or activation. P51787. CHO-K1 KCNQ1, thallium flux FluxOR fluorescence; active compounds read high. B-score at 10 µM. 310,000 compounds, 0.35% hits;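 active means fluorescence ratio B-score, a plate-corrected score, at least three library SD, with initial intensity B-score within 5 SD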
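Assay system: CHO-K1 cells stably expressing KCNQ1; Medium: assay buffer with matched DMSO; Also added: K+/Tl+ depolarizing stimulus; Dosing: single dose; Timing: dye 90 min, compound 20 min, room temperature; Measured by: kinetic FluxOR thallium fluorescence, 10-s 1-Hz baseline, 110-s post-stimulus read; Read-out: peak-minus-minimum fluorescence over initial fluorescence, negative-control normalized, B-scored.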
KCNK3 inh: human KCNK3 channel inhibition, primary screen; CHO-KCNK3 thallium flux, FluxOR fluorescence; active compounds read low; B-score at 10 µM; O14649; 340,000 compounds, 0.84% hits;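 active means B-score under library mean minus 4 SD, starting fluorescence ratio at most library mean plus 5 SD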;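 further: more negative B-score means stronger inhibition of thallium flux through KCNK3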
Target sequence (O14649 whole entry, looked up): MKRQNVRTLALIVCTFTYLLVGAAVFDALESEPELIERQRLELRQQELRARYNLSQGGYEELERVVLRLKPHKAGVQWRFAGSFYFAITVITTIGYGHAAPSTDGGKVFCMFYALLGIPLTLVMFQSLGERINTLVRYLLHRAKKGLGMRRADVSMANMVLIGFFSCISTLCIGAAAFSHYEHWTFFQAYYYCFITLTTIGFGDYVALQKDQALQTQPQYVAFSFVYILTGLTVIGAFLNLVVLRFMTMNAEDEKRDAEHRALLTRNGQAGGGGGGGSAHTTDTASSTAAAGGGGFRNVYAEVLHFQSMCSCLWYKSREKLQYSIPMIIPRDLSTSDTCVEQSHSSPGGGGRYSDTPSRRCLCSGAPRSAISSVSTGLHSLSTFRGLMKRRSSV
hERG protect: shields human hERG channel from block by proarrhythmic agents; Q12809; CHO-hERG, FluxOR thallium flux, dofetilide IC70 present; activation (rescue from dofetilide block), less the hit threshold, % at 10 µM; 310,000 compounds, 0.51% hits;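 active means activation above the mean of controls blocked by dofetilide plus 5 SD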;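 further: thallium influx through hERG after potassium depolarization seen as dye fluorescence rise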
PHOSPHO1 block: PHOSPHO1 (human) inhibition; Q8TCT1; recombinant PHOSPHO1, absorbance phosphatase assay; inhibition, % at 13.3 µM; 290,000 compounds, 1.1% hits; AID 1565; in the data active means inhibition above about 60%
* marks the source's active call; other numbers are inactive results; i = inactive; / = not tested or not shown.

SMILES | KCNQ1 block | KCNK9 inh | KCNQ1 pot | KCNK3 inh | hERG protect | PHOSPHO1 block
CCn1c(=O)c(C(=O)NCCc2ccc(Cl)cc2)c(O)c2ccccc21 | i | i | i | i | -5.7 | -26.4
COc1ccc(NC(=O)COc2ccccc2)c(OC)c1 | i | i | i | i | -8.4 | -20.9
O=C(Oc1ccc(Br)cc1C(=S)N1CCCC1)c1ccccc1F | i | i | i | i | -10.9 | 3.2
Cc1ccc(-n2cc(-c3ccc([N+](=O)[O-])cc3)[nH]c2=S)c(C)c1 | i | i | i | i | 7.2* | -1.3
COc1ccc(S(=O)(=O)NCC(c2cccs2)N2CCc3ccccc3C2)cc1 (centres undefined) | i | i | i | i | -11.5 | /
Cc1noc(C)c1C(=O)Nc1cc(Cl)ccc1N1CCOCC1 | / | / | / | i | / | /
COc1cccc(Nc2nc(-c3sc(C)nc3C)cs2)c1 | i | i | i | i | -7.5 | -7.8
CC(C)(/C=N/NC(=O)CSCc1ccc(Cl)cc1)CCC#N | i | i | i | i | 5.1* | 45.4
O=C(COC(=O)CCC(=O)Nc1nccs1)NCc1ccco1 | i | i | i | i | -4.5 | -23.4
O=c1c2cc(Br)ccc2nc(-c2cccc(C(F)(F)F)c2)n1O | i | i | 99* | i | 72.6* | 36.6
O=C(CCCc1c[nH]c2ccccc12)NCc1ccc2c(c1)OCO2 | i | i | i | i | -10.2 | 3.4
CC(=O)N(c1ccc(Cl)cc1)c1c[nH]c2ccccc12 | i | i | i | i | -2.0 | 0.9
Cc1onc(-c2ccccc2Cl)c1C(=O)Nc1nnc(-c2ccc(Cl)cc2Cl)s1 | 8* | i | i | i | -8.8 | -6.0
O=C(CCn1c(=S)[nH]c2cc3c(cc2c1=O)OCO3)N1CCc2ccccc2C1 | i | i | i | / | -9.9 | 66.4*
C[C@@H](C(=O)CC(=O)OC(C)(C)C)[C@@H](O)c1c(F)cccc1Cl | i | -8.01* | i | i | -6.8 | 20.9
COc1ccc(S(=O)(=O)Nc2ccc(S(=O)(=O)N3CCCCC3)cc2)cc1C | i | i | i | i | -8.2 | 1.5
O=C(CSc1nc2ccccc2[nH]1)N1CCCCC1 | i | i | i | i | -4.5 | 12.4
Oc1c(C=Nc2ccccc2Cl)[nH]c2ccccc12 | i | i | i | i | -26.7 | 63.1*
CCC1(C)Cc2c(sc3nc(SC)[nH]c(=S)c23)CO1 (centres undefined) | i | i | 74* | / | 49.4* | 18.4
Cc1ccc2cc(C3C(C#N)=C(N)Oc4c3ccc3cccnc43)c(=O)[nH]c2c1 (centres undefined) | i | i | i | i | -7.5 | 42.0
Cc1sc2ncnc(N3CCCCC3)c2c1C | i | i | i | i | -11.4 | 10.7
NC(=O)c1c(NC(NC(=O)c2ccco2)C(=O)c2ccc(Cl)cc2)sc2c1CCCC2 (centres undefined) | i | i | i | i | -3.9 | 99.8*
COCCCNC(=O)c1cccc(NC(=O)c2ccccc2)c1 | i | i | i | i | -1.2 | -12.0
COCCNC(=O)c1cc(-c2ccc3c(c2)OCO3)on1 | i | i | i | i | -7.4 | 68.7*
CC1CCCC(C)N1C(=O)COC(=O)CNC(=O)C12CC3CC(CC(C3)C1)C2 (centres undefined) | i | i | i | i | -19.4 | /
SMILES | KCNQ1 block | KCNK9 inh | KCNQ1 pot | KCNK3 inh | hERG protect | PHOSPHO1 block
CC(=O)OCCN(C)c1cc(SC(C)C)c2nonc2c1[N+](=O)[O-] | i | i | i | i | 7.4* | 8.4
CCOC(=O)c1sc2nccc(N(C)C)c2c1N=CNOCc1c(F)cccc1Cl | 8* | i | i | i | -5.5 | 13.8
O=C1c2ccccc2C(=O)C12OC2c1cccc2ccccc12 (centres undefined) | i | i | i | i | -4.1 | 66.3*
O=C(CNC(=O)c1ccco1)NCC(=O)OCc1c(F)cccc1Cl | i | i | i | i | -11.5 | 46.5
COC1=CC(=O)C(O)=C(CCCCCCC/C=C/CCCCCCCC2=C(O)C(=O)C=C(OC)C2=O)C1=O | 10* | i | i | i | -5.5 | /
COc1ccc(-n2c(Cc3cccn3C)nnc2SCC(=O)Nc2ccc(C)c(Cl)c2)cc1 | i | i | i | i | -4.4 | -20.1
O=C(COc1cccc(Cl)c1Cl)Nc1ccc2c(c1)CCC2 | i | i | i | i | -5.3 | 19.2
CC1Cc2ccccc2N1S(=O)(=O)c1cccc(C(=O)NCc2ccncc2)c1 (centres undefined) | / | / | / | -9.55* | / | /
CCOC(=O)c1cc([N+](=O)[O-])sc1NC(=O)c1ccc(S(=O)(=O)N2CC3(C)CC2CC(C)(C)C3)cc1 (centres undefined) | 8* | i | i | i | -12.0 | -3.4
COCCNC(=O)C(c1ccncc1)N(C(=O)Cn1nnc2ccccc21)c1ccc(OC)cc1 (centres undefined) | i | i | i | i | 5.0* | -7.5
Cc1ccc(OCC(=O)NC(=S)Nc2ccc(Br)c(C)n2)cc1 | i | i | i | i | -6.8 | 84.1*
CCOc1ccc2nc(SC3CC(=O)N(c4ccc(C)cc4)C3=O)sc2c1 (centres undefined) | i | i | i | i | -6.9 | 84.3*
COc1ccc(S(=O)(=O)N(CC(=O)Nc2ccc3c(c2)OCO3)c2ccccc2OC)cc1 | i | i | i | i | 0.7 | 9.2
CCCCC(=O)Nc1ccc(NC(=O)c2ccc(C)c([N+](=O)[O-])c2)cc1OC | i | i | i | i | -6.9 | -0.5
CC(C)(C)c1cc(C(=O)NNC(=O)c2ccc(Cl)cc2)no1 | i | i | 18* | i | 5.7* | 20.3
CSCC[C@H](NC(=O)Nc1cccc(C(F)(F)F)c1)C(=O)O | i | i | i | i | -8.9 | -38.9
CC(Oc1ccc([N+](=O)[O-])cc1)C(=O)NCCCN1CCOCC1 (centres undefined) | i | i | i | i | -5.2 | 65.8*
CCOC(=O)c1sc2nc(C3CC3)cc(-c3ccc(F)cc3)c2c1N | i | i | i | i | -8.2 | 39.9
S=C1NC(c2ccccc2)N2C(=S)NC(c3ccccc3)N12 (centres undefined) | i | i | i | i | -2.8 | 0.9
Cc1ccc(CNC(=O)CN2CCN(Cc3ccc(C)cc3)C2=O)cc1 | i | i | i | i | -5.4 | 11.3
Cc1cc(N2CCN(C)CC2)nc(N2CCOCC2)n1 | i | i | i | i | 8.0* | -24.2
CCOC(=O)c1cn(CC)c2ccc(Br)cc2c1=O | i | i | i | i | -12.2 | 77.5*
